# Results: ChEMBL document CHEMBL4689842, “EUbOPEN Chemogenomics Library wave 1” (2021)
# System: U2OS
# Assay: Multiplex assay against U2OS
# Format: toxicity, cell-based
# Conditions: human
# Summary of the method: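 Tubulin, mitochondrial-mass and membrane-permeability phenotypes are per cents of healthy-nucleus cells. Cells were gated by CellPathfinder machine learning into Hoechst high-intensity objects or normal cells, normal cells into healthy, pyknosed or fragmented nuclei, and pyknosed cells into mitotic or apoptotic. Before that, live cells stained at seeding with Hoechst33342, BioTracker Green Microtubule Cytoskeleton Dye, MitoTracker Red and Annexin V Alexa Fluor 680 were imaged on a CQ1 microscope at 37°C and 5% CO2 after compound addition.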
# [1] = 12 h, 1 µM, compound concentration 1 uM, replicate 1
# [2] = 12 h, 1 µM, compound concentration 1 uM, replicate 2
# [3] = 12 h, 10 µM, compound concentration 10 uM, replicate 1
# [4] = 12 h, 10 µM, compound concentration 10 uM, replicate 2
# [5] = 24 h, 1 µM, compound concentration 1 uM, replicate 1
# [6] = 24 h, 1 µM, compound concentration 1 uM, replicate 2
# [7] = 24 h, 10 µM, compound concentration 10 uM, replicate 1
# [8] = 24 h, 10 µM, compound concentration 10 uM, replicate 2
# [9] = 48 h, 1 µM, compound concentration 1 uM, replicate 1
# [10] = 48 h, 1 µM, compound concentration 1 uM, replicate 2
# [11] = 48 h, 10 µM, compound concentration 10 uM, replicate 1
# [12] = 48 h, 10 µM, compound concentration 10 uM, replicate 2
structure (smiles),measurement,setting,value
Cc1nc(-c2ccc(-c3ccc(C(=O)N4CCc5cc6c(cc54)C4(CCN(C)CC4)CO6)cc3)c(C)c2)no1 [SB-224289],Population Apoptotic (%),[1],50%
same,Population Fragmented Nuclei (%),[1],11%
same,Population Healthy Nuclei (%),[1],74%
same,Population Hoechst High Intensity Objects (%),[1],8%
same,Population Membrane Permeable-Phenotype (%),[1],6%
same,Population Mitochondria Different-Phenotype (%),[1],43%
same,Population Mitotic Cells (%),[1],50%
same,Population Normal (%),[1],91%
same,Population Pyknosed Nuclei (%),[1],13%
same,Population Tubulin-Different-Phenotype (%),[1],46%
same,Total Cell Count,[1],130
same,Population Apoptotic (%),[2],28%
same,Population Fragmented Nuclei (%),[2],4%
same,Population Healthy Nuclei (%),[2],81%
same,Population Hoechst High Intensity Objects (%),[2],12%
same,Population Membrane Permeable-Phenotype (%),[2],10%
same,Population Mitochondria Different-Phenotype (%),[2],42%
same,Population Mitotic Cells (%),[2],71%
same,Population Normal (%),[2],87%
same,Population Pyknosed Nuclei (%),[2],14%
same,Population Tubulin-Different-Phenotype (%),[2],37%
same,Total Cell Count,[2],65
same,Population Apoptotic (%),[3],62%
same,Population Fragmented Nuclei (%),[3],19%
same,Population Healthy Nuclei (%),[3],61%
same,Population Hoechst High Intensity Objects (%),[3],7%
same,Population Membrane Permeable-Phenotype (%),[3],45%
same,Population Mitochondria Different-Phenotype (%),[3],98%
same,Population Mitotic Cells (%),[3],37%
same,Population Normal (%),[3],92%
same,Population Pyknosed Nuclei (%),[3],19%
same,Population Tubulin-Different-Phenotype (%),[3],98%
same,Total Cell Count,[3],147
same,Population Apoptotic (%),[4],63%
same,Population Fragmented Nuclei (%),[4],7%
same,Population Healthy Nuclei (%),[4],77%
same,Population Hoechst High Intensity Objects (%),[4],11%
same,Population Membrane Permeable-Phenotype (%),[4],54%
same,Population Mitochondria Different-Phenotype (%),[4],100%
same,Population Mitotic Cells (%),[4],36%
same,Population Normal (%),[4],88%
same,Population Pyknosed Nuclei (%),[4],15%
same,Population Tubulin-Different-Phenotype (%),[4],100%
same,Total Cell Count,[4],56
same,Population Apoptotic (%),[5],53%
same,Population Healthy Nuclei (%),[5],75%
same,Population Hoechst High Intensity Objects (%),[5],6%
same,Population Membrane Permeable-Phenotype (%),[5],4%
same,Population Mitochondria Different-Phenotype (%),[5],40%
same,Population Mitotic Cells (%),[5],46%
same,Population Normal (%),[5],93%
same,Population Pyknosed Nuclei (%),[5],9%
same,Population Tubulin-Different-Phenotype (%),[5],25%
same,Total Cell Count,[5],152
same,Population Apoptotic (%),[6],0%
same,Population Fragmented Nuclei (%),[6],15%
same,Population Healthy Nuclei (%),[6],77%
same,Population Hoechst High Intensity Objects (%),[6],9%
same,Population Membrane Permeable-Phenotype (%),[6],6%
same,Population Mitochondria Different-Phenotype (%),[6],38%
same,Population Mitotic Cells (%),[6],100%
same,Population Normal (%),[6],90%
same,Population Pyknosed Nuclei (%),[6],7%
same,Population Tubulin-Different-Phenotype (%),[6],22%
same,Total Cell Count,[6],73
same,Population Apoptotic (%),[7],75%
same,Population Fragmented Nuclei (%),[7],24%
same,Population Healthy Nuclei (%),[7],51%
same,Population Hoechst High Intensity Objects (%),[7],9%
same,Population Membrane Permeable-Phenotype (%),[7],84%
same,Population Mitochondria Different-Phenotype (%),[7],98%
same,Population Mitotic Cells (%),[7],25%
same,Population Normal (%),[7],90%
same,Population Pyknosed Nuclei (%),[7],23%
same,Population Tubulin-Different-Phenotype (%),[7],98%
same,Total Cell Count,[7],171
same,Population Apoptotic (%),[8],76%
same,Population Fragmented Nuclei (%),[8],16%
same,Population Healthy Nuclei (%),[8],56%
same,Population Hoechst High Intensity Objects (%),[8],11%
same,Population Membrane Permeable-Phenotype (%),[8],86%
same,Population Mitochondria Different-Phenotype (%),[8],100%
same,Population Mitotic Cells (%),[8],23%
same,Population Normal (%),[8],88%
same,Population Pyknosed Nuclei (%),[8],26%
same,Population Tubulin-Different-Phenotype (%),[8],100%
same,Total Cell Count,[8],63
same,Population Apoptotic (%),[9],54%
same,Population Fragmented Nuclei (%),[9],12%
same,Population Healthy Nuclei (%),[9],77%
same,Population Hoechst High Intensity Objects (%),[9],6%
same,Population Membrane Permeable-Phenotype (%),[9],3%
same,Population Mitochondria Different-Phenotype (%),[9],15%
same,Population Mitotic Cells (%),[9],45%
same,Population Normal (%),[9],93%
same,Population Tubulin-Different-Phenotype (%),[9],15%
same,Total Cell Count,[9],156
same,Population Apoptotic (%),[10],50%
same,Population Fragmented Nuclei (%),[10],9%
same,Population Healthy Nuclei (%),[10],80%
same,Population Hoechst High Intensity Objects (%),[10],9%
same,Population Membrane Permeable-Phenotype (%),[10],8%
same,Population Mitochondria Different-Phenotype (%),[10],14%
same,Population Mitotic Cells (%),[10],50%
same,Population Normal (%),[10],90%
same,Population Pyknosed Nuclei (%),[10],10%
same,Population Tubulin-Different-Phenotype (%),[10],11%
same,Total Cell Count,[10],88
same,Population Apoptotic (%),[11],81%
same,Population Fragmented Nuclei (%),[11],27%
same,Population Healthy Nuclei (%),[11],28%
same,Population Hoechst High Intensity Objects (%),[11],15%
same,Population Membrane Permeable-Phenotype (%),[11],94%
same,Population Mitochondria Different-Phenotype (%),[11],97%
same,Population Mitotic Cells (%),[11],18%
same,Population Normal (%),[11],84%
same,Population Pyknosed Nuclei (%),[11],44%
same,Population Tubulin-Different-Phenotype (%),[11],97%
same,Total Cell Count,[11],225
same,Population Apoptotic (%),[12],88%
same,Population Fragmented Nuclei (%),[12],8%
same,Population Healthy Nuclei (%),[12],46%
same,Population Hoechst High Intensity Objects (%),[12],18%
same,Population Membrane Permeable-Phenotype (%),[12],75%
same,Population Mitochondria Different-Phenotype (%),[12],100%
same,Population Mitotic Cells (%),[12],11%
same,Population Normal (%),[12],81%
same,Population Pyknosed Nuclei (%),[12],45%
same,Population Tubulin-Different-Phenotype (%),[12],100%
same,Total Cell Count,[12],85
